The values below come from ChEMBL document CHEMBL1828544, “Structural modification of honokiol, a biphenyl occurring in Magnolia officinalis: the evaluation of honokiol analogues as inhibitors of angiogenesis and for their cytotoxicity and structure-activity relationship” (J Med Chem, 2011).

pIC50: −log10 of the molar value. Calls of active or inactive are those of the source. The rule behind the calls is not given here.

The test system of assay [1] is HUVEC. Briefly: Antiproliferative activity against human HUVEC cells after 24 hrs by MTT assay. The assay is classed as functional, cell-based. The method, boiled down:
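Primary HUVECs grown on gelatin in M-199 with 20% FBS, 10 ng/mL bFGF, 2 ng/mL VEGF, 5% CO2, 37 °C. Cells (5 × 10^3/well) exposed to a range of compound concentrations for 24 h. MTT added for 3 h, formazan dissolved in DMSO, absorbance read at 570 nm. IC50 from percentage growth versus untreated control.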

Assay [2] is filed under the species Danio rerio. Description: Antiangiogenic activity in fli-1:enhanced GFP expressing transgenic zebrafish embryo assessed as inhibition of neovacularisation at 20 uM after 24 hrs relative to control. The assay is classed as functional. Put shortly:
(§1)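 fli-1:EGFP transgenic zebrafish embryos sorted at about 6 hpf (6 per well), exposed in embryo water to compound at 5–40 μM for 24 h. Then anesthetized with 0.05% 2-phenoxyethanol, photographed and quantified.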

In another assay the test system is A549. Briefly: Antiproliferative activity against human A549 cells after 24 hrs by MTT assay. The assay is classed as functional, cell-based. The settings on record: A549, 24 h. Put shortly:
(§2)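 Cells (5 × 10^3/well) kept at 37 °C, 5% CO2 and treated with varied compound concentrations for 24 h. MTT given for a further 3 h, precipitate dissolved in DMSO, absorbance taken at 570 nm. IC50 calculated from percentage growth relative to untreated control.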

For assay [3], the species on record is Danio rerio. Description: Antiangiogenic activity in fli-1:enhanced GFP expressing transgenic zebrafish embryo assessed as inhibition of neovacularisation at 40 uM after 24 hrs relative to control. In kind it is functional. Put shortly:
as §1

The next assay relates to HepG2. Description: Antiproliferative activity against human HepG2 cells after 24 hrs by MTT assay. In kind it is functional, cell-based. As to conditions: HepG2, 24 h. The method, boiled down: as §2
The subject of assay [4] is HUVEC. Briefly: Antimigratory activity against human HUVEC cells assessed as migration rate at 40 uM after 24 hrs by wound-healing assay relative to control. In kind it is functional. The method, boiled down:
(§3)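 HUVEC monolayers grown overnight to confluence on 0.1% gelatin, scratched with pipet tips, washed, then kept in serum-free DMEM with compound (20 or 40 μM) for 24 h at 37 °C, 5% CO2; control serum-free DMEM. Migrated cells counted manually from images at 0 and 24 h, three random fields; three independent experiments, mean ± SE.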

Assay [5] relates to HUVEC. Description: Antiangiogenic activity against human HUVEC cells assessed as inhibition of tube formation at 20 uM after 12 hrs by matrigel-based assay. In kind it is functional. Put shortly: (§4)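 HUVECs (1 × 10^4) in DMEM with compound (20 μM) plated on Matrigel that had set at 37 °C for 45 min; controls got DMEM alone. After 12 h at 37 °C, capillary networks were photographed and intact tubes counted in five random regions. Inhibition expressed as percentage of control.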

The species entered for assay [6] is Danio rerio. Description: Antiangiogenic activity in fli-1:enhanced GFP expressing transgenic zebrafish embryo assessed as inhibition of neovacularisation at 10 uM after 24 hrs relative to control. In kind it is functional. Put shortly:
as §1

The nature of assay [7]: Antiproliferative activity against mouse LL/2 cells after 24 hrs by MTT assay. In kind it is functional, cell-based. As to conditions: Lewis lung carcinoma. Put shortly: as §2
For assay [8], the system named is HUVEC. Description: Antimigratory activity against human HUVEC cells at 20 uM after 24 hrs by wound-healing assay. In kind it is functional, cell-based. The method, boiled down: as §3
For assay [9], the species on record is Danio rerio. Briefly: Antiangiogenic activity in fli-1:enhanced GFP expressing transgenic zebrafish embryo assessed as inhibition of neovacularisation at 5 uM after 24 hrs relative to control. The assay is classed as functional. The method, boiled down: as §1
For assay [10], the species on record is Danio rerio. Description: Antiangiogenic activity in fli-1:enhanced GFP expressing transgenic zebrafish embryo assessed as inhibition of intersomitic vessel sprouts after 48 hrs. The assay is classed as functional, organism-based. Put shortly:
(§5)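 Transgenic fli-1:EGFP zebrafish embryos (GFP across endothelium) sorted at about 6 hpf, 6 per well, with dead or unhealthy ones removed. Compound (10, 20, 40 μM) added to embryo water (0.2 g/L instant ocean salt) from 6 hpf for 48 h. Embryos then anesthetized in 0.05% 2-phenoxyethanol, imaged, and intersomitic and dorsal longitudinal anastomotic vessel sprouts assessed.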

In assay [11] the test system is HUVEC. Description: Antimigratory activity against human HUVEC cells after 24 hrs by wound-healing assay relative to honokiol. The assay is classed as functional. The method, boiled down: as §3
Assay [12] concerns HUVEC. Description: Antiangiogenic activity against human HUVEC cells assessed as inhibition of tube formation at 20 uM after 12 hrs by matrigel-based assay relative to honokiol. The assay is classed as functional. Put shortly: as §4
The species entered for assay [13] is Danio rerio. Description: Antiangiogenic activity in fli-1:enhanced GFP expressing transgenic zebrafish embryo assessed as inhibition of dorsal longitudinal anastomic vessel sprouts after 48 hrs. The assay is classed as functional, organism-based. The method, boiled down:
as §5

For the compound `C=CCc1cc(C=O)c(OC)c(-c2ccc(O)c(CC=C)c2)c1`, the pIC50 in the assay on HUVEC [1] was 4.49; with A549 it was 4.54; in the assay on HepG2, 4.68; in [7], 4.69. For the same compound, the “inhibition (INH)” value in the assay filed under Danio rerio [2] is on record as 25%; in the assay listed under Danio rerio [3], 25%; in the assay listed under Danio rerio [6] it was <25%; in the assay listed under Danio rerio [9], <25%. Also, the “Migration rate relative to control” value in the assay with HUVEC [4] was 63.2%. Moreover, the inhibition at 20 µM in the assay with HUVEC [5] amounted to 82.5%. For the same compound, the outcome with HUVEC [8] was Active.
On to `C=CCc1cc(C=O)c(O)c(-c2cc(C=O)c(O)c(CC=C)c2)c1`, for which the pIC50 with HUVEC [1] is 4.82; with A549, 4.52; with HepG2, 4.97; in assay [7] it was 4.66. The figures for the “inhibition (INH)” value in the assay filed under Danio rerio [2], in the assay listed under Danio rerio [6] and in the assay filed under Danio rerio [9] were 50%, 25% and <25%, respectively. The inhibition result in the assay listed under Danio rerio [10] and in the assay listed under Danio rerio [13] was “Dose-dependent effect” throughout. The “fold change (FC)” value came to 1.5 in the assay on HUVEC [11] and 2.5 in the assay with HUVEC [12]. Besides, in the assay with HUVEC [4], the “Migration rate relative to control” value was 21.2%. The inhibition at 20 µM in the assay with HUVEC [5] was determined as 21.3%. Further, the outcome in the assay with HUVEC [8] was Active.
